The values that follow come from ChEMBL document CHEMBL3244245, “Aporphines, 21. (1,2) Dopaminergic activity of aporphine and benzylisoquinoline derivatives. Synthesis of 8-hydroxyaporphines and 1-(hydroxybenzyl)-2-n-propyl-1,2,3,4-tetrahydroisoquinolines” (J Med Chem, 1977).

The source made the active and inactive calls. The calls are words filed in the database; no cut-off is given here.

The species named for test [1] is Rattus norvegicus. In words: Behavioral responses in Sprague-Dawley rat pretreated with nialamide assessed as hyperactivity response at 6.25 to 25 µg direct injection into caudate-putamen.
Test [2] has as its system Rattus norvegicus. Briefly: Behavioral responses in Sprague-Dawley rat with unilateral 6-OHDA lesion of nigrostriatal pathway assessed as bilateral response at 6.25 to 25 […] into caudate-putamen. Format: functional, organism-based. A digest of the protocol:
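Guide cannulae implanted chronically; rats used 10-14 days after surgery. Nialamide 100 mg/kg ip given 2 h before injection. Drug dissolved in nitrogen-bubbled distilled water and injected bilaterally into caudate-putamen through injection units 1.5 mm below guide tips. Photocell counts per 5-min period recorded every 10 min up to 7 h. Biting and sniffing scored on intensity scales. Six to twelve rats per dose.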

The test system of test [3] is Rattus norvegicus. In words: Behavioral responses in Sprague-Dawley rat with unilateral 6-OHDA lesion of nigrostriatal pathway assessed as hyperactivity response at 3.125 to 25 […] into nucleus accumbens. Format: functional, organism-based. Summed up: (§1)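 Guide cannulae implanted chronically; rats used 10-14 days after surgery. Nialamide 100 mg/kg ip given 2 h before injection. Drug in nitrogen-bubbled distilled water injected bilaterally into nucleus accumbens through units 2.5 mm below guide tips. Hyperactivity counted as photocell interruptions per 5-min period, recorded every 10 min up to 7 h. Biting and sniffing scored on intensity scales. Six to twelve rats per dose.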

Test [4] deals with Rattus norvegicus. In words: Stereotyped behavior in Sprague-Dawley rat with unilateral 6-OHDA lesion of nigrostriatal pathway assessed as continuous biting up to 4 mg/kg, sc. Format: functional, organism-based. On the set-up: dose 4 mg/kg.
Test [5] is filed under the species Rattus norvegicus. Briefly: Stereotyped behavior in Sprague-Dawley rat pretreated with nialamide assessed as biting behavior at 3.125 to 25 µg, bilateral intrastriatal.
The species named for test [6] is Rattus norvegicus. In words: Stereotyped behavior in Sprague-Dawley rat pretreated with nialamide assessed as sniffing behavior at 3.125 to 25 µg, bilateral intrastriatal.
For test [7], the species on record is Rattus norvegicus. Briefly: Stereotyped behavior in Sprague-Dawley rat pretreated with nialamide assessed as hyperactivity behavior at 3.125 to 25 µg, bilateral intrastriatal.
In test [8] the test system is Rattus norvegicus. In words: Antagonism of dopamine-induced hyperactivity in Sprague-Dawley rat with unilateral 6-OHDA lesion of nigrostriatal pathway at 0.1 to 1 mg/kg, sc after 2.5 hrs treated bilateral injection of 50 ug of dopamine into the nucleus accumbens. Format: functional, organism-based. A digest of the protocol:
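Rats received nialamide 100 mg/kg ip, then 2 h later 50 µg dopamine bilaterally into the nucleus accumbens. At 2.5 h, at peak hyperactivity, test drug was given sc in water with 0.1% sodium metabisulfite. Locomotion was measured as photocell beam interruptions per 5 min. Five to eight rats were used per dose.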

For test [9], the species on record is Rattus norvegicus. In words: Stereotyped behavior in Sprague-Dawley rat pretreated with nialamide assessed as bilateral behavior at 3.125 to 25 µg, bilateral intrastriatal.
Test [10] has as its system Rattus norvegicus. Briefly: Stereotyped behavior in Sprague-Dawley rat with unilateral 6-OHDA lesion of nigrostriatal pathway assessed as sniffing and repetitive head and limb movements up to 4 mg/kg, sc. In kind it is functional, organism-based. On the set-up: dose 4 mg/kg.
For test [11], the system named is Rattus norvegicus. Briefly: Circling behavior in Sprague-Dawley rat with unilateral 6-OHDA lesion of nigrostriatal pathway assessed as number of revolutions performed per min at 0.25 to 4 mg/kg, sc. In kind it is functional, organism-based. A digest of the protocol: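 Unilateral lesion made by infusing 4 µl 6-OHDA at 1 µl/min into the medial forebrain bundle in the lateral hypothalamus. Rats were tested 7-21 days later with drug given sc in distilled water containing 0.1% sodium metabisulfite. Contralateral circling was counted as revolutions per min. Values are the mean of at least five rats.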

In test [12] the test system is Rattus norvegicus. In words: Stereotyped behavior in Sprague-Dawley rat with unilateral 6-OHDA lesion of nigrostriatal pathway assessed as continuous biting at 0.5 to 4 mg/kg, sc. In kind it is functional, organism-based.
For test [13], the system named is Rattus norvegicus. Briefly: Stereotyped behavior in Sprague-Dawley rat with unilateral 6-OHDA lesion of nigrostriatal pathway assessed as biting behavior at 25 to 50 […] into caudate-putamen. Format: functional, organism-based. Summed up: (§2)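 Nialamide 100 mg/kg ip was given 2 h beforehand. Drug was dissolved in nitrogen-bubbled water and injected bilaterally through chronic guide cannulae 10-14 days after surgery. Injection units extended 1.5 mm (caudate-putamen) or 2.5 mm (nucleus accumbens) below the guides. Biting and sniffing were scored in photocell boxes, and hyperactivity was counted as beam interruptions per 5 min, recorded every 10 min for up to 7 h. Six to twelve rats were used per dose.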

Test [14] has as its system Rattus norvegicus. Briefly: Stereotyped behavior in Sprague-Dawley rat with unilateral 6-OHDA lesion of nigrostriatal pathway assessed as sniffing behavior at 6.25 to 50 […] into nucleus accumbens. In kind it is functional, organism-based. A digest of the protocol:
as §2

In test [15] the test system is Rattus norvegicus. In words: Stereotyped behavior in Sprague-Dawley rat with unilateral 6-OHDA lesion of nigrostriatal pathway assessed as continuous biting at 2 mg/kg, sc. In kind it is functional, organism-based. Further details: dose 2 mg/kg.
For test [16], the species on record is Rattus norvegicus. In words: Stereotyped behavior in Sprague-Dawley rat pretreated with nialamide assessed as sniffing behavior at 50 µg, bilateral intrastriatal.
Test [17] deals with Rattus norvegicus. In words: Stereotyped behavior in Sprague-Dawley rat with unilateral 6-OHDA lesion of nigrostriatal pathway assessed as maximal sniffing and repetitive head and limb movements at 0.5 mg/kg, sc. In kind it is functional, organism-based. On the set-up: dose 0.5 mg/kg.
Test [18] concerns Rattus norvegicus. Briefly: Antagonism of dopamine-induced hyperactivity in sc dosed Sprague-Dawley rat with unilateral 6-OHDA lesion of nigrostriatal pathway after 2.5 hrs treated bilateral injection of 50 ug of dopamine into the nucleus accumbens. In kind it is functional, organism-based. A digest of the protocol: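 Rats pretreated with nialamide 100 mg/kg ip; 2 h later, 50 µg dopamine bilaterally into nucleus accumbens. At 2.5 h, at peak hyperactivity, test drug given sc in distilled water with 0.1% sodium metabisulfite. Activity read as photocell beam interruptions per 5-min period. Five to eight rats per dose.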

Test [19] has as its system Rattus norvegicus. In words: Stereotyped behavior in sc dosed Sprague-Dawley rat with unilateral 6-OHDA lesion of nigrostriatal pathway assessed as sniffing and repetitive head and limb movements. Format: functional, organism-based.
Test [20] concerns Rattus norvegicus. In words: Behavioral responses in Sprague-Dawley rat with unilateral 6-OHDA lesion of nigrostriatal pathway assessed as hyperactivity response at 6.25 to 50 […] direct injection into nucleus accumbens. In kind it is functional, organism-based. Summed up:
as §2

Test [21] concerns Rattus norvegicus. In words: Stereotyped behavior in Sprague-Dawley rat with unilateral 6-OHDA lesion of nigrostriatal pathway assessed as biting behavior at 6.25 to 50 […] into nucleus accumbens. In kind it is functional, organism-based. A digest of the protocol:
as §2

For test [22], the species on record is Rattus norvegicus. Briefly: Stereotyped behavior in Sprague-Dawley rat with unilateral 6-OHDA lesion of nigrostriatal pathway assessed as continuous biting. In kind it is functional, organism-based.
Test [23] has as its system Rattus norvegicus. In words: Circling behavior in sc dosed Sprague-Dawley rat with unilateral 6-OHDA lesion of nigrostriatal pathway assessed as number of revolutions performed per min. Format: functional, organism-based. A digest of the protocol:
(§3)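 Unilateral lesion made with 6-OHDA, 4 µl of 2 µg/µl at 1 µl/min, into medial forebrain bundle area of lateral hypothalamus. Rats tested 7-21 days later. Drug given sc in distilled water with 0.1% sodium metabisulfite. Contralateral circling counted as revolutions per minute. Mean of at least five rats.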

For test [24], the species on record is Rattus norvegicus. Briefly: Behavioral responses in Sprague-Dawley rat pretreated with nialamide assessed as hyperactivity response at 25 µg, bilateral intrastriatal.
Test [25] concerns Rattus norvegicus. Briefly: Stereotyped behavior in Sprague-Dawley rat with unilateral 6-OHDA lesion of nigrostriatal pathway assessed as sniffing behavior at 25 […] into nucleus accumbens. In kind it is functional, organism-based. Summed up:
as §1

Test [26] relates to Rattus norvegicus. Briefly: Stereotyped behavior in Sprague-Dawley rat with unilateral 6-OHDA lesion of nigrostriatal pathway assessed as biting behavior at 3.125 to 25 […] into nucleus accumbens. Format: functional, organism-based. Summed up:
as §1

Test [27] deals with Rattus norvegicus. Briefly: Stereotyped behavior in Sprague-Dawley rat with unilateral 6-OHDA lesion of nigrostriatal pathway assessed as maximal biting behavior at 25 […] into nucleus accumbens. In kind it is functional, organism-based. A digest of the protocol:
as §1

The species named for test [28] is Rattus norvegicus. Briefly: Stereotyped behavior in Sprague-Dawley rat pretreated with nialamide assessed as sniffing behavior at 25 µg, bilateral intrastriatal.
Test [29] deals with Rattus norvegicus. Briefly: Stereotyped behavior in Sprague-Dawley rat with unilateral 6-OHDA lesion of nigrostriatal pathway assessed as continuous biting at 0.1 mg/kg, sc. Further details: dose 0.1 mg/kg. Format: functional, organism-based.
Test [30] has as its system Rattus norvegicus. Briefly: Stereotyped behavior in Sprague-Dawley rat with unilateral 6-OHDA lesion of nigrostriatal pathway assessed as sniffing and repetitive head and limb movements at 0.0063 to 0.05 mg/kg, sc. In kind it is functional, organism-based.
For test [31], the species on record is Rattus norvegicus. In words: Stereotyped behavior in Sprague-Dawley rat pretreated with nialamide assessed as biting behavior at 25 µg, bilateral intrastriatal.
Test [32] deals with Rattus norvegicus. In words: Circling behavior in Sprague-Dawley rat with unilateral 6-OHDA lesion of nigrostriatal pathway assessed as number of revolutions performed per min at 0.5 to 2 mg/kg, sc. In kind it is functional, organism-based. A digest of the protocol:
as §3

Regarding `CN1CCc2cccc3c2C1Cc1c(O)cccc1-3` (racemic), the outcome in [1] and in test [2] was inactive.

`CCCN1CCc2cccc3c2C1Cc1c(O)cccc1-3` (racemic): the result in test [3], in test [5], in [6], in test [7], in test [1] and in [9] was inactive. Further, the outcome in test [10], in test [11] and in test [2] was inactive. Moreover, the outcome in test [4] was Active. The inhibition result in test [8] is “inactive”.

In the case of `CCCN1CCc2ccccc2C1Cc1ccc(O)cc1` (racemic), the result in test [12], in test [3], in [5], in test [6], in [7] and in test [1] was inactive. In addition, the outcome in test [9], in test [10], in test [11] and in test [2] was inactive. In addition, the inhibition result in test [8] is “inactive”.

Turning to `CN1CCc2cccc3c2[C@H]1Cc1ccc(O)c(O)c1-3`, the result in [13], in test [14], in test [15], in test [17], in test [20] and in test [21] was Active. In addition, the result in test [16], in [1] and in test [2] was inactive. For the same molecule, in test [18], the inhibition entry was “Dose-dependent effect”. Besides, the Activity result in test [19], in [22] and in [23] was “Dose-dependent effect” in each case. Moreover, in test [8], the inhibition entry is “inactive”.

For the molecule `CCCN1CCc2cccc3c2[C@H]1Cc1ccc(O)c(O)c1-3`, the outcome in test [3], in test [24], in test [1] and in test [2] was inactive. For the same molecule, the inhibition entry in test [18] was “Dose-dependent effect”. The result in [25], in [26], in [27], in test [28], in test [29] and in test [30] was Active. Also, the outcome in test [31] was Active. In addition, the Activity result in [23] was “Dose-dependent effect”.

As for `CCCN1CCc2cccc3c2C1Cc1ccc(O)cc1-3` (stereo unspecified), the result in test [3], in test [5], in [6], in test [7], in test [1] and in [9] was inactive. Besides, the outcome in [10] and in test [2] was inactive. For the same molecule, the outcome in test [4] was Active. The Activity entry in test [32] was “Dose-dependent effect”. Also, the inhibition entry in test [8] is “inactive”.

As to `CCCN1CCc2ccccc2C1Cc1ccc(O)c(O)c1` (racemic), the result in test [12], in [3], in test [5], in test [6], in [7] and in test [1] was inactive. Further, the outcome in test [9], in test [10], in test [11] and in test [2] was inactive. Besides, the inhibition result in [8] is “inactive”.

On to `NCCc1ccc(O)c(O)c1`, for which the result in [1] and in test [2] was Active. In addition, the outcome in [20] was inactive.
